High-throughput results from PubChem.
Sampled rows, rich in hits. Any-hit rate of the full collection: about 1.9%.
Cneo AK release – Cryptococcus neoformans lysis via adenylate kinase release; lysis activity, % at 15 µM; 360,000 tested, 0.2% active; C. neoformans lysis, adenylate kinase release luminescence, 4 h; normalised: neutral wells 0, clomiphene wells 100;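 active = mean lysis activity across replicates of at least 80%, whatever share of replicates individually reach that level; inactive = mean lysis activity below 80%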
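read-out = cell lysis signal | test system = log-phase Cryptococcus neoformans yeast cells | input = cells at 5 × 10^6 per mL | medium = fresh YPD growth medium | signal = luminescent adenylate kinase detection reagent | timing = 4 h at 37 °C static, read 1 h later | dosing = single dose | controls = Clomiphene as positive lysis control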
Xi reactivation – reactivates the inactive X chromosome in mouse fibroblasts; XiGFP mouse fibroblasts, % GFP-positive cells imaging, 3 d; cells co-treated with 5-aza-dC sensitizer; scaled so ellipticine positive control = 100%; activation, % at 7.58 µM; 360,000 tested, 0.055% active; AID 743238;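 active = mean normalized replicate activation at least 10% and every replicate at or above 10%; inconclusive = only one of the two criteria met; inactive = mean below 10% and not all replicates reach 10%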;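 note: 0% = median of on-plate neutral control wells and 100% = ellipticine 6 µM median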
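Assay system: SV40-immortalized XiGFP fibroblast cells, line 68-5-11; buffer or medium: DMEM plus 5-aza-dC sensitizer; compound: one concentration, pinned; timing: compounds 3 days, fix/stain 15 min at room temperature; benchmarks: positive control ellipticine, 6 µM final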
PGC1a acetyl inh – PGC1a acetylation modulation, inhibitor mode; U2OS PGC1a acetylation, AlphaScreen anti-acetyl-lysine; with virally co-expressed GCN5 acetyltransferase; inhibition, % at 15.6 µM; 350,000 tested, 0.17% active; AID 651687;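 active = every replicate shows inhibition of at least 40%; inconclusive = mean inhibition at least 40% but some replicate below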;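 note: 0% = neutral control wells and 100% = positive control wells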
FN deposit inh – fibronectin deposition inhibition; AH1F fibroblasts, Alexa488-fibronectin deposition fluorescence, overnight; inhibition, % at 12.6 µM; 350,000 tested, 0.086% active;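 active = mean inhibition across replicates of 30% or more, regardless of how many single replicates reach that level; inconclusive = mean under 30% yet at least half of replicates reach 30%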;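 note: positive control wells lacked labelled fibronectin entirely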
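Measured by – fluorescence 485/525 nm · System – AH1F fibroblast monolayer, labelled fibronectin deposition · Amount – 10000 cells per well · Buffer or medium – serum-reduced DMEM (2% serum) · Doses – single dose, pinned · Also added – fluorescent fibronectin at 24 nM final · Schedule – 1 h cell attachment, overnight exposure to compound and label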
CFTR F508del cor – CFTR F508del correction in bronchial cells; CFBE cells, YFP halide quenching; stimulated with forskolin plus potentiator P3; % fluorescence drop versus neutral controls; activity (quench increase), % at 7.58 µM; 350,000 tested, 0.36% active; AID 720511;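 active = mean added fluorescence quench of at least 8% versus neutral control, with both replicates also reaching 8%; inconclusive = only one of the mean or replicate conditions met; inactive = mean below 8% and not both replicates reaching 8%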;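 note: cells transiently co-express mutant CFTR-F508del with the halide-sensitive YFP; corrector assay measuring rescue of mutant channel to the surface after 24 h compound exposure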
DENV2 CPE rescue – inhibitors of DENV2 cytopathic effect. CPE inhibition, % at 9.99 µM. AID 651640. DENV2-infected cells, cytopathic effect rescue, plate reader. 350,000 tested, 1.7% active; in the data active = CPE inhibition above about 20%, passing the limit was not always enough; inconclusive = no clear call, values can overlap the other calls; tested in BHK-21 cells;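 note: 0% = median of neutral control wells and 100% = median of positive control wells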
* hit, by the source's call; u = inconclusive; x = no result shown.

SMILES	Cneo AK release	Xi reactivation	PGC1a acetyl inh	FN deposit inh	CFTR F508del cor	DENV2 CPE rescue
Cc1cccc(NS(=O)(=O)c2ccc(-c3ccc(=O)[nH]n3)o2)c1	0	0	11	-6	-2	0
O=C1CN(S(=O)(=O)Cc2ccccc2)C[C@H]2[C@H](c3ccc(C#Cc4cccnc4)cc3)[C@H](CO)N12	x	0	11	x	-3	-5
CCOc1ccc(N(CC(=O)Nc2ccccc2OC)S(=O)(=O)c2ccccc2)cc1	-2	1	88*	-16	0	-4
CN1CCCC1c1cccnc1 (stereo not drawn)	-1	x	-3	x	3	117*
C[C@H]1CN([C@@H](C)CO)C(=O)c2cc(C#CCN(C)C)cnc2O[C@@H]1CN(C)C(=O)c1ccc(F)cc1	54	-1	3	x	1	-1
C[C@@H]1CCCCO[C@H](CN(C)C(=O)C2CCCCC2)[C@@H](C)CN([C@H](C)CO)C(=O)c2cc(NC(=O)Cc3ccccc3)ccc2O1	0	0	-8	x	2	6
Cc1ccc(S(=O)(=O)Nc2ccc3c(c2)C(=O)N([C@H](C)CO)C[C@@H](C)[C@H](CN(C)C(=O)Nc2ccc(F)cc2)OCCCC[C@@H](C)O3)cc1	-3	0	5	-10	-2	-3
COc1ccc(C2NC(=O)NC(C)=C2C(=O)Nc2cccc(C)c2C)cc1 (stereo not drawn)	0	0	-3	-6	6	60*
C[C@@H]1CN([C@@H](C)CO)C(=O)c2cc(NC(=O)CCCN(C)C)ccc2O[C@@H](C)CCCCO[C@H]1CN(C)Cc1ccccc1	1	0	5	-11	0	10
COc1ccc(COC(=O)C2=C(C)NC(=O)NC2c2ccc(F)cc2)cc1 (stereo not drawn)	-1	0	15	-8	-1	61*
COc1ccc(NC(=O)N(C)C[C@@H]2Oc3c(NC(=O)Nc4ccc(F)cc4)cccc3C(=O)N([C@H](C)CO)C[C@H]2C)cc1	47	-1	-4	x	-2	-14
CC/C(=N\NC(=O)c1ccc2c(c1)OCO2)c1ccccc1	0	0	x	1	-2	33*
COc1ccc(-c2cnc3c(c2)C(=O)N([C@H](C)CO)C[C@H](C)[C@H](CN(C)Cc2cccnc2)O3)cc1	-4	0	6	-4	-2	-3
COCC(=O)N1[C@H](CO)[C@H]2c3ccccc3NC[C@H]21	3	0	4	-2	-1	32*
C[C@@H]1CN([C@H](C)CO)C(=O)c2cc(-c3ccc(F)cc3)cnc2O[C@H]1CN(C)C(=O)Nc1ccccc1F	2	-1	-7	4	2	u
CC(C)NC(=O)Nc1ccc2c(c1)C(=O)N([C@H](C)CO)C[C@H](C)[C@H](CN(C)Cc1ccncc1)OCCCC[C@H](C)O2	114*	0	2	x	1	4
CCOc1ccc(C(=O)COC(=O)Cc2n[nH]c(=O)c3ccccc23)cc1	2	0	-4	17	13*	-2
C[C@H](CO)N1C[C@H](C)[C@H](CN(C)C(=O)Nc2ccc(C(F)(F)F)cc2)Oc2ncc(/C=C/c3ccccc3)cc2C1=O	-12	-1	-3	6	4	u
CCCNC(=O)N1CC2(C1)[C@H](c1ccccc1)[C@@H](CO)N2C(=O)C1CCCCC1	x	0	3	1	-1	7
CN1CCN(/N=C/c2ccc(OCc3ccccc3)cc2)CC1	4	0	u	7	0	23*
O=C(CCn1cncn1)N1CCCC(N2CCN(c3ccc(F)cc3)CC2)C1 (stereo not drawn)	0	0	3	0	1	43*
COc1ccc(S(=O)(=O)Nc2ccc3c(c2)C(=O)N([C@@H](C)CO)C[C@@H](C)[C@@H](CN(C)Cc2ccc4c(c2)OCO4)OCCCC[C@H](C)O3)cc1	2	0	-10	1	2	22*
COc1ccccc1N1CCN(C(=O)c2cc(S(=O)(=O)N3CCCCC3)ccc2C)CC1	0	0	43	0	-2	34*
N#C/C(=C\c1cccs1)C(=O)c1ccccc1Cl	x	0	x	0	-9	78*
Cc1noc(C)c1NC(=O)Nc1cccc2c1O[C@H](CN(C)Cc1ccncc1)[C@H](C)CN([C@H](C)CO)C2=O	0	0	4	x	0	-1
SMILES	Cneo AK release	Xi reactivation	PGC1a acetyl inh	FN deposit inh	CFTR F508del cor	DENV2 CPE rescue
Cc1ccc(C2Nc3ccccc3NC3=C2C(=O)OC(C)C3)cc1 (stereo not drawn)	x	0	x	2	0	-9
CC(C)NC(=O)Nc1ccc2c(c1)CC(=O)N(C)C[C@@H](C)[C@@H](CN(C)C)O2	x	0	x	2	x	x
NC(=O)c1nsc(C(=O)N(c2ccccc2)C(C(=O)NC2CCCC2)c2ccc3ncccc3c2)c1N (stereo not drawn)	2	0	x	2	-2	39*
O=C(CCn1cncn1)N1CCCC(N2CCN(c3cccc(C(F)(F)F)c3)CC2)C1 (stereo not drawn)	-2	0	x	x	-1	10
CN1c2ccc(-c3cccc(F)c3)cc2[C@H]2[C@H](CCN2C(=O)Cc2cccnc2)[C@H]1CO	-3	0	4	-12	-2	113*
COc1ccc(NC(=O)Nc2ccc3c(c2)C(=O)N([C@@H](C)CO)C[C@H](C)[C@H](CN(C)C(=O)c2ccccc2)OCCCC[C@@H](C)O3)cc1	3	0	3	x	-1	u
O=C(CC1CC1)N[C@H]1C[C@@H]2O[C@H](CO)CC[C@@H]2O[C@@H]1CCc1ccc(C#Cc2ccccc2)cc1	x	x	-7	x	0	28*
Cc1cc(C(=O)Nc2cccc3c2O[C@H](CN(C)Cc2ccc(Cl)c(Cl)c2)[C@@H](C)CN([C@H](C)CO)C3=O)n(C)n1	-3	-1	-16	19	-2	13
CC(=O)N(c1ccc(C)cc1)S(=O)(=O)c1ccc(Cl)cc1	x	0	2	1	1	-6
N#C[C@H]1[C@@H](c2ccc(C3=CCCC3)cc2)[C@@H](CO)N1C(=O)C1CCCC1	-1	0	-3	-1	0	72*
